The nature of data set [1]: Induction of [32P]-labeled 49-mer oligonucleotide duplex DNA 12 with GNC sequence at terminus (unknown origin) interstrand cross-linking at 1 mM after 16 hrs by PAGE. In a few lines: (§1)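 32P-labelled 12a (1.0 μM) annealed with 1.5 equiv of 12b in 10 mM potassium phosphate pH 7 / 100 mM NaCl (65 °C for 3 min, then slow cooling). Duplex incubated with compound (final 1 μM–5 mM), with or without H2O2, in NaCl and potassium phosphate pH 8 at room temperature for 16 h. Quenched in formamide; 20% denaturing PAGE.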

A short description of data set [2]: Ratio of induction of [32P]-labeled 49-mer oligonucleotide duplex DNA 12 with GNC sequence at terminus (unknown origin) interstrand cross-linking in presence of H2O2 to induction of [32P]-labeled 49-mer oligonucleotide duplex DNA 12 with GNC sequence at terminus (unknown origin) in absence of H2O2. In a few lines: as §1
Data set [3] can be described thus: Induction of [32P]-labeled 49-mer oligonucleotide duplex DNA 12 with GNC sequence at terminus (unknown origin) interstrand cross-linking at 50 uM after 16 hrs by PAGE in presence of H2O2. The method, boiled down: as §1
Data set [4] in a line: Drug level in deuterated phosphate buffer treated with 40 mM N,N-Bis(2-chloroethyl)-4-(4,4,5,5-tetramethyl-1,3,2-dioxaborolan-2-yl)aniline after 24 hrs by 1H-NMR analysis. The class given is physicochemical. The method, boiled down:
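1H NMR of the boronate mustard (40 mM) held 24 h in deuterated potassium phosphate buffer (4.0 mM) with no H2O2. Solvent was 1.0 M deuterated potassium phosphate buffer/DMSO-d6/D2O = 2:450:48.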

The values below come from ChEMBL document CHEMBL3286203, “Reactive oxygen species (ROS) inducible DNA cross-linking agents and their effect on cancer cells and normal lymphocytes” (J Med Chem, 2014).

`CC1(C)OB(c2ccc(N(CCOS(C)(=O)=O)CCOS(C)(=O)=O)cc2)OC1(C)C`: the Activity turned out to be 22% in data set [1] and 3% in data set [3]. For the same compound, the Ratio in data set [2] is 3.

For the compound `CC(C)(O)C(C)(C)O`, in data set [4], the Drug metabolism entry is reported as “metabolite_detected”.
